Laboratory results taken from the array DNA melting data of Ke et al. (doi:10.1101/2024.01.08.574731).

Legend:
[1] = folding enthalpy; higher = less favourable; fluorescence melt of hairpins on a sequencing array, two-state fit; conditions: sodium 0.088 M
In short: (§1)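 Hairpins were imaged by Cy3 fluorescence on a sequenced MiSeq flow cell with annealed Cy3 and quencher oligos, in 50 mM Na-HEPES pH 8.0, 25 mM NaCl, in 2.5 °C steps up to 60 °C. Bootstrapped two-state fits of normalised signals gave melting temperature and folding enthalpy. Four replicates were combined by inverse variance, and fitted temperatures were raised by 9.35 °C to match UV melts.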

[2] = melting temperature; fluorescence melt of hairpins on a sequencing array, two-state fit, raised by 9.35 °C to match UV melts; conditions: sodium 0.088 M
In short: as §1

| Sequence | folding enthalpy [1] | Tm [2] |
| --- | --- | --- |
| GCCTCCGGAAACAGAGGC (((((.(....).))))) | -36.5 kcal/mol | 48.7 °C |
| GCGAGCCATCGC ((((....)))) | -28.4 kcal/mol | 57.2 °C |
| GATCATAGGCATGATC ((((((....)))))) | -32.4 kcal/mol | 48.5 °C |
| GGCACGCCGAAAGGCGCC (((..(((....)))))) | -6.45 kcal/mol | 40.3 °C |
| GATCACTTAGGTGATC ((((((....)))))) | -41.6 kcal/mol | 57.6 °C |
| GTCTGTGGAAACATAGGC (.((.((....)).)).) | -16.4 kcal/mol | 31.3 °C |
| GTTCGCGAAAGCGTTAAC ((((((....)))..))) | -10.9 kcal/mol | 27.8 °C |
| GATCTAATTGTAGATC ((((((....)))))) | -33 kcal/mol | 38.8 °C |
| GTTTAAGAAATTAAAC ((((((....)))))) | -16.8 kcal/mol | 32.4 °C |
| GGCCGCGGAAACGCGACC ((.((((....)))).)) | -19.7 kcal/mol | 63.3 °C |
| GATCTAAGGGTAGATC ((((((....)))))) | -25.1 kcal/mol | 35.3 °C |
| GAACCCGAAAGGGGTTC ((((((....))).))) | -26 kcal/mol | 61.1 °C |
| GGGGGTGGAAACGTCCCC ((((..(....)..)))) | -26.2 kcal/mol | 48.7 °C |
| GGCGTAGAAATACGCC ((((((....)))))) | -37.5 kcal/mol | 66.1 °C |
| TTTGGGAAACCAAA (((((....))))) | -13.6 kcal/mol | 38.2 °C |
| GATCTGGCTTCAGATC ((((((....)))))) | -37.8 kcal/mol | 50.6 °C |
| GGACGCCGAAAGGCCTCC (((.(((....))).))) | -19.1 kcal/mol | 44.5 °C |
| GCGGACGGAAACATCCGC (((((.(....).))))) | -39.2 kcal/mol | 52.9 °C |
| GGGTAGGGAAACCTACTC (.(((((....))))).) | -18.7 kcal/mol | 44.6 °C |
| GGCAGGAAACTGCC (((((....))))) | -31.6 kcal/mol | 65.6 °C |
| GAATCCGGAAACGGATCC (.(((((....))))).) | -14.2 kcal/mol | 40.6 °C |
| GTAGTCGGAAACGACCAC ((.((((....)))).)) | -14.5 kcal/mol | 37.4 °C |
| GTGAGGGGAAACTCTCAC (((((.(....).))))) | -32 kcal/mol | 49.4 °C |
| GTAATGGGAAACCGTTAC ((((.((....)).)))) | -34.3 kcal/mol | 44.1 °C |

| Sequence | folding enthalpy [1] | Tm [2] |
| --- | --- | --- |
| GATCTGAGATCAGATC ((((((....)))))) | -36.1 kcal/mol | 49.2 °C |
| GAACGCGGAAACACGTCC (.(((.(....).))).) | -20.1 kcal/mol | 28.2 °C |
| GCCTTCGCGAAAGCGGGC (((..(((....)))))) | -12.2 kcal/mol | 55.1 °C |
| GCTCGCGAAAGCGGGAGC ((((((....)))..))) | -15.7 kcal/mol | 55.1 °C |
| GGCTACGAAAGTACCGCC ((((((....)))..))) | -23.1 kcal/mol | 48.4 °C |
| CGTACGCGGAAACGCACG (((..(((....)))))) | -13.5 kcal/mol | 40.7 °C |
| GCCAGACGAAAGTCAGGC (((.(((....))).))) | -32.6 kcal/mol | 64.8 °C |
| GATCAGGTATCTGATC ((((((....)))))) | -40.8 kcal/mol | 57.5 °C |
| GCACATACGAAAGTATGC (((..(((....)))))) | -9.91 kcal/mol | 35.4 °C |
| GCGCTGGGAAACCAGTGC ((.((((....)))).)) | -45.9 kcal/mol | 60.6 °C |
| GAGGATGGAAACATCCTC (((((((....))))))) | -49.6 kcal/mol | 61.3 °C |
| GGTCAGACGAAAGTCACC (((..(((....)))))) | -14.6 kcal/mol | 30.5 °C |
| GATGGACGAAAGTCAATC (((.(((....))).))) | -26.3 kcal/mol | 48.1 °C |
| GCGATCGCTCGC ((((....)))) | -24.2 kcal/mol | 49.6 °C |
| GTCCTCCGAAAGGACGAC (((.(((....))).))) | -26.1 kcal/mol | 49.7 °C |
| GATCATTCAAATGATC ((((((....)))))) | -34 kcal/mol | 47.3 °C |
| GGAGTCGAAAGACTCTCC ((((((....)))..))) | -10.2 kcal/mol | 51.6 °C |
| GTCATCGGAAACGATGGC (.(((((....))))).) | -28.1 kcal/mol | 56.2 °C |
| GCTATGCGAAAGCAAAGC (((.(((....))).))) | -36 kcal/mol | 51.6 °C |
| GCGGGTACGAAAGTACGC (((..(((....)))))) | -13.8 kcal/mol | 51.5 °C |
| GCGTGGCCGAAAGGCCGC (((..(((....)))))) | -9.18 kcal/mol | 57.2 °C |
| GATCCGGCGCGGATC ((((((...)))))) | -37.1 kcal/mol | 59.3 °C |
| GGACACGAAAGTGGTTCC ((((((....)))..))) | -14.3 kcal/mol | 37.3 °C |
| GATCTGTGGACAGATC ((((((....)))))) | -45.1 kcal/mol | 53.2 °C |

| Sequence | folding enthalpy [1] | Tm [2] |
| --- | --- | --- |
| GTGTCAGGAAACTGGCAC (((.(((....))).))) | -39.4 kcal/mol | 54.4 °C |
| GTGTGTCGAAAGACTCAC (((.(((....))).))) | -40.9 kcal/mol | 53.2 °C |
| ACGGAGAAATCCGT (((((....))))) | -19 kcal/mol | 49.2 °C |
| GATCCAGAACTGGATC ((((((....)))))) | -37.6 kcal/mol | 56.4 °C |
| GCATCGCGAAAGCGGAGC ((..(((....)))..)) | -16.5 kcal/mol | 54.2 °C |
| CGGCCCGGAAACGGCCG (((.(((....)))))) | -31 kcal/mol | 63.7 °C |
| GCCGAGCGAAAGCTAAGC ((..(((....)))..)) | -16.3 kcal/mol | 40 °C |
| GATCCACCCATGGATC ((((((....)))))) | -34.2 kcal/mol | 50.7 °C |
| GCCTAGCGAAAGCTACGC ((.((((....)))).)) | -19 kcal/mol | 41.8 °C |
| GATGAAGGAAACTTCATC (((((((....))))))) | -40.9 kcal/mol | 53.5 °C |
| GGTTCGACGAAAGTCACC (((..(((....)))))) | -11.9 kcal/mol | 24.9 °C |
| GCGTCGGGAAACCAACGC ((((.((....)).)))) | -41.5 kcal/mol | 51.5 °C |
| GCCGAGACGAAAGTCGGC (((..(((....)))))) | -28.4 kcal/mol | 61.8 °C |
| GATCGAAGCCTCGATC ((((((....)))))) | -33 kcal/mol | 50.9 °C |
| GATCCCCAGCGGGATC ((((((....)))))) | -30.7 kcal/mol | 59.8 °C |
| GCTCGCGAAAGCGCCAGC ((((((....)))..))) | -8.57 kcal/mol | 42.1 °C |
| GCTGCTGGAAACAACAGC ((((.((....)).)))) | -32.8 kcal/mol | 47.2 °C |
| GGCAACGAAAGTTCGCC ((((((....))).))) | -22.9 kcal/mol | 51.6 °C |
| GATCAAGCGTTGATC ((((((...)))))) | -29.6 kcal/mol | 40.2 °C |
| GCGTTCGGAAACAAACGC (((((.(....).))))) | -34.6 kcal/mol | 47.9 °C |
| CATGGGAAACCATG (((((....))))) | -22.3 kcal/mol | 47.8 °C |
| GCGTCACGAAAGTGCGC (((.(((....)))))) | -31.1 kcal/mol | 66.9 °C |
| GCTGGCGAAAGCCTAGC ((((((....))).))) | -19.4 kcal/mol | 59.3 °C |
| AGCTGGAAACAGCT (((((....))))) | -23.3 kcal/mol | 54.3 °C |

| Sequence | folding enthalpy [1] | Tm [2] |
| --- | --- | --- |
| GATCCTGTTTAGGATC ((((((....)))))) | -44.3 kcal/mol | 52.6 °C |
| GGTTGTGGAAACACAGCC ((.((((....)))).)) | -42.4 kcal/mol | 52.1 °C |
| GATCTACTCTTAGATC ((((((....)))))) | -29.7 kcal/mol | 41.1 °C |
| GGATTCGAAAGAAGTCC ((((((....))).))) | -17.2 kcal/mol | 36.7 °C |
| GTCTAACGAAAGTTGAC (((.(((....)))))) | -24.9 kcal/mol | 43.6 °C |
| GGGCACGAAAGTGATCCC ((((((....)))..))) | -19.4 kcal/mol | 50.3 °C |
| CCCATGAAAATGGG (((((....))))) | -20.9 kcal/mol | 51.2 °C |
| GATGACGAAAGTCGCATC ((((((....)))..))) | -11.1 kcal/mol | 30.8 °C |
| GATCGTAGAACGATC ((((((...)))))) | -36.6 kcal/mol | 55.2 °C |
| CGTGAACGGAAACGTACG (((..(((....)))))) | -21.1 kcal/mol | 35.3 °C |
| GAAGAGAAATCTTC (((((....))))) | -10.9 kcal/mol | 30.6 °C |
| GGTGACGGAAACGCCACC ((((.((....)).)))) | -48 kcal/mol | 54.3 °C |
| GCCTCGCGAAAGCGTCGC ((..(((....)))..)) | -12.2 kcal/mol | 43.1 °C |
| GGTGGAGCGAAAGCTACC (((..(((....)))))) | -13.7 kcal/mol | 44.1 °C |
| GACATAGGAAACTGTGTC ((((.((....)).)))) | -40.5 kcal/mol | 44.4 °C |
| GCGCCGCGAAAGCTACGC (((..((....))..))) | -20.9 kcal/mol | 53.5 °C |
| GATCGGCGCCCGATC ((((((...)))))) | -36.4 kcal/mol | 56.8 °C |
| GATCTGTCGGCAGATC ((((((....)))))) | -45.6 kcal/mol | 51.1 °C |
| GATCTGTGACCAGATC ((((((....)))))) | -36.5 kcal/mol | 47.8 °C |
| GATCACGCTGTGATC ((((((...)))))) | -39.5 kcal/mol | 59.2 °C |
| GATCCGCCTGCGGATC ((((((....)))))) | -40.3 kcal/mol | 69.2 °C |
